Activity calls are given as the source filed them. No cut-off for these calls is given here.
Columns and labels:
MDA-MB-231 [1] = assay: Sensitization of 120 ng/mL TRAIL-induced apoptosis in human MDA-MB-231 cells assessed as combination index at 12 uM after 24 hrs by ATPlite assay; format: functional
MDA-MB-231 [2] = assay: Sensitization of 130 ng/mL TRAIL-induced apoptosis in human MDA-MB-231 cells assessed as combination index at 13 uM after 24 hrs by ATPlite assay; format: functional
MEF [3] = assay: Inhibition of wild type MEF proliferation assessed as cell viability at 5 to 45 uM after 24 hrs by ATPlite assay relative to control; format: cell-based; conditions: mouse
[4] = Stability in human plasma by LC/MS/MS analysis; format: ADME, cell-free; conditions: read-out: Stability
Procedure, shortened: (§1)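 Incubation in human plasma at 37 °C for 15, 60 and 120 min. Quantitation by LC/MS/MS in MRM mode, with results expressed as percent remaining of initial concentration.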

Plasma = assay: Stability in human plasma assessed as compound remaining by LC/MS/MS analysis; format: ADME, cell-free; procedure, shortened: as §1
[5] = Metabolic stability in liver microsomes assessed as half life after 30 mins by LC/MS/MS analysis in presence of NADPH; format: ADME, Microsome
[6] = Metabolic stability in liver microsomes assessed as intrinsic clearance after 30 mins by LC/MS/MS analysis in presence of NADPH; format: ADME, Microsome; conditions: 0.5 h
[7] = Permeability by PAMPA method; format: ADME
[8] = Apparent solubility after 1 day by nephelometry-based method; format: physicochemical
Procedure, shortened: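 DMSO stock at 10 mM prepared on day 1. Tested at 8 concentrations in triplicate. Assay run on day 1 and read on day 2.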

MEF [9] = assay: Inhibition of XIAP knockout MEF proliferation assessed as cell viability after 24 hrs by ATPlite assay relative to control; format: functional, cell-based; conditions: Mus musculus
MDA-MB-231 [10] = assay: Increase in caspase-3 activation in human MDA-MB-231 cells at 5 to 20 uM after 24 hrs by MSD assay; format: functional, cell-based
MDA-MB-231 [11] = assay: Sensitization of 50 ng/mL TRAIL-induced apoptosis in human MDA-MB-231 cells assessed as combination index at 5 uM after 24 hrs by ATPlite assay; format: functional
MDA-MB-231 [12] = assay: Sensitization of 90 ng/mL TRAIL-induced apoptosis in human MDA-MB-231 cells assessed as combination index at 9 uM after 24 hrs by ATPlite assay; format: functional
MDA-MB-231 [13] = assay: Sensitization of 100 ng/mLTRAIL-induced apoptosis in human MDA-MB-231 cells assessed as combination index at 10 uM after 24 hrs by ATPlite assay; format: functional
[14] = molecular target: E3 ubiquitin-protein ligase XIAP (Homo sapiens, UniProt P98170); assay: Binding affinity to histidine6-tagged human XIAP Bir3 domain expressed in Escherichia coli BL21(DE3)
Procedure, shortened: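 Binding to 15N-labelled Bir3 was measured by 2D [15N,1H]-HSQC NMR titration at 300 K. Samples held 0.1 mM protein in 100 mM potassium phosphate pH 7.0 with 5% DMSO and 7% D2O. At least six ligand concentrations were used. Kd came from a non-linear least-squares fit of fractional shift change (p) against ligand concentration.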

MDA-MB-231 [15] = assay: cells; conditions: Homo sapiens, MDA-MB-231, 48 h

Chain of E3 ubiquitin-protein ligase XIAP (P98170 whole entry, the tested form may be a part): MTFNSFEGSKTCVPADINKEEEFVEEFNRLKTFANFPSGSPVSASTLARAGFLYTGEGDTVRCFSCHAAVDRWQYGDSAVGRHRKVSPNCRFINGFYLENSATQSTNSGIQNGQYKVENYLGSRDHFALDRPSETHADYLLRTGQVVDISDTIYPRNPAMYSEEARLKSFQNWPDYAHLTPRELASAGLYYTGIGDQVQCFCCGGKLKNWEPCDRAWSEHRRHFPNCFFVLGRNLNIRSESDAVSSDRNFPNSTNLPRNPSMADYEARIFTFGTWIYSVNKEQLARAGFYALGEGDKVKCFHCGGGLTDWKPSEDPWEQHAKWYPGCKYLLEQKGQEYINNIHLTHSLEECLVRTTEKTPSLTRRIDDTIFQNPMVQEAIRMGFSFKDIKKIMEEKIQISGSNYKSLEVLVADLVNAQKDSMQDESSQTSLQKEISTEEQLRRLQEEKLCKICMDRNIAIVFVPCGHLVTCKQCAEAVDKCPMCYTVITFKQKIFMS

CN[C@@H](C)C(=O)Nc1ccc(Oc2ccc(OC)cc2)c(C(=O)NCc2csc(-c3cccs3)n2)c1
Activity (MDA-MB-231 [1]): 0.27 | Activity (MDA-MB-231 [2]): 0.32 | Activity (MEF [3]): Toxic | half-life [4]: > 120 min | Stability (Plasma): 93.9% | half-life [5]: 14.5 min | clearance [6]: 47.7 µL/min/mg | permeability [7]: 27% | solubility kinetic at 24 h [8]: > 100 µg/mL | Activity (MEF [9]): Active | Activity (MDA-MB-231 [10]): Active | Activity (MDA-MB-231 [11]): 0.44 | Activity (MDA-MB-231 [12]): 0.4 | Activity (MDA-MB-231 [13]): 0.41

C[C@H](N)C(=O)Nc1ccc(Oc2ccccc2Cl)cc1
Kd [14]: 200 µM

CC[C@H](C)[C@H](NC(=O)[C@@H]1CCCN1C(=O)[C@@H](NC(=O)[C@H](C)N)C(C)C)C(=O)O
IC50 (MDA-MB-231 [15]): > 50 µM
